The results in this text go back to ChEMBL document CHEMBL1133571, “Extended TIP(P) analogues as precursors for labeled delta-opioid receptor ligands” (J Med Chem, 2000).

“And” between values parts separate entries of the source, which are not always exact repeats. Equal entries are not always repeated. Where a SMILES comes first, the peptide text is derived from it. [ ]: non-standard residue; d: D form. Tic = O=C(O)[C@@H]1Cc2ccccc2CN1

The target in experiment [1] is Mu-type opioid receptor (Homo sapiens, UniProt P35372). The experiment is described as follows: Affinity towards human Opioid receptor mu 1 on CHO cell membranes using [3H]DAMGO displacement. In outline: (§1)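 Membranes from CHO cells stably expressing cloned δ or µ receptors. Incubated 90 min at 22 °C with peptide concentrations up to 10 µM, 3 mM Mg2+, and peptidase inhibitors (10 µM bestatin, 30 µM captopril, 50 µM L-leucyl-L-leucine). Nonspecific binding measured with 10 µM unlabeled ligand. IC50 from nonlinear regression converted to Ki by Cheng-Prusoff (KD: [3H]DPDPE 0.5 nM, δ; [3H]DAMGO 0.644 nM, µ).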

Experiment [2] deals with Delta-type opioid receptor (Homo sapiens, UniProt P41143). The experiment can be described thus: Affinity towards human Opioid receptor delta 1 on CHO cell membranes using [3H]DPDPE displacement. In outline: as §1
Sequence of Delta-type opioid receptor (P41143 whole entry): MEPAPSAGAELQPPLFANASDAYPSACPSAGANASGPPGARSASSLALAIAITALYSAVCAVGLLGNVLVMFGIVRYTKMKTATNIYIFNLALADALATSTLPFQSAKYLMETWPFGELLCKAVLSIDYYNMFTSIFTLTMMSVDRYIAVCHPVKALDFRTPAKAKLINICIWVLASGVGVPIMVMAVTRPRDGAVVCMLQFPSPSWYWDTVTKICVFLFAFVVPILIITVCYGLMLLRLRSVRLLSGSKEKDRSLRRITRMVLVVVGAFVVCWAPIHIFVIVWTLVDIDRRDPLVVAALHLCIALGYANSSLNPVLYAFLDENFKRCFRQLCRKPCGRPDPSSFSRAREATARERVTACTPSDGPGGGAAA

Sequence of Mu-type opioid receptor (P35372 whole entry): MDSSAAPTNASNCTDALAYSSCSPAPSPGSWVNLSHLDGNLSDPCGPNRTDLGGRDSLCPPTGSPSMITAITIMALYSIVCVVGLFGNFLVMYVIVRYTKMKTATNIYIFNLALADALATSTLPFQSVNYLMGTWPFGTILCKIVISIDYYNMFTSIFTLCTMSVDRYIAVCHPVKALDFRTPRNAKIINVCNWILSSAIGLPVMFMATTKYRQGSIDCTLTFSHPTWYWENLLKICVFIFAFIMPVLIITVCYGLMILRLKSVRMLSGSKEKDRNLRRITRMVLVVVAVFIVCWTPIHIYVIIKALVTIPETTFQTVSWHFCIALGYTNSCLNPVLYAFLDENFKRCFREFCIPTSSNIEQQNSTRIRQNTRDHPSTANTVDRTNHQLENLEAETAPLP

What is called Ki is a measure of affinity in units of concentration, obtained from inhibition or displacement. Read a high Ki as a looser hold on the target. `NC(=O)CC[C@@H](NC(=O)[C@H](Cc1ccccc1)NC(=O)[C@@H]1Cc2ccccc2CN1C(=O)[C@@H](N)Cc1ccc(O)cc1)C(=O)O`: the Ki in experiment [1] is over 4500 nM; in experiment [2], 5 nM.
The corresponding values for `NC(=O)[C@H](CCC(=O)O)NC(=O)[C@H](Cc1ccccc1)NC(=O)[C@H](Cc1ccccc1)NC(=O)[C@@H]1Cc2ccccc2CN1C(=O)[C@@H](N)Cc1ccc(O)cc1` are over 4500 nM and 9.9 nM.
In the case of `NC(=O)[C@H](CCC(=O)O)NC(=O)[C@H](Cc1ccccc1)NC(=O)[C@@H]1Cc2ccccc2CN1C(=O)[C@@H](N)Cc1ccc(O)cc1`, the Ki is 4500 nM in experiment [1] and 19.9 nM in experiment [2].
`CC(=O)NCCCC[C@@H](NC(=O)[C@H](Cc1ccccc1)NC(=O)[C@H](Cc1ccccc1)NC(=O)[C@@H]1Cc2ccccc2CN1C(=O)[C@@H](N)Cc1ccc(O)cc1)C(=O)O`: the inhibition constant (Ki) in experiment [1] was over 4500 nM; in experiment [2] it was 16.3 nM and 21.5 nM.
For the compound `NC(=O)CC[C@H](NC(=O)[C@H](Cc1ccccc1)NC(=O)[C@@H]1Cc2ccccc2CN1C(=O)[C@@H](N)Cc1ccc(O)cc1)C(=O)O`, the inhibitory constant (Ki) in experiment [1] was over 4500 nM; in experiment [2], 37.7 nM.
As for `N[C@@H](Cc1ccc(O)cc1)C(=O)N1Cc2ccccc2C[C@H]1C(=O)N[C@@H](Cc1ccccc1)C(=O)O` (H-Tyr-[Tic]-Phe-OH), the inhibition constant Ki was over 4500 nM in experiment [1] and 148 nM in experiment [2].
The corresponding values for `CC(=O)NCCCC[C@H](NC(=O)[C@H](Cc1ccccc1)NC(=O)[C@@H]1Cc2ccccc2CN1C(=O)[C@@H](N)Cc1ccc(O)cc1)C(=O)O` are over 4500 nM and 27.8 nM.
Turning to `NC(=O)[C@@H](CC(=O)O)NC(=O)[C@H](Cc1ccccc1)NC(=O)[C@H](Cc1ccccc1)NC(=O)[C@@H]1Cc2ccccc2CN1C(=O)[C@@H](N)Cc1ccc(O)cc1`, the Ki in experiment [1] turned out to be 3280 nM; in experiment [2], 10.3 nM.
On the same counts, the results for `NC(=O)[C@@H](CCC(=O)O)NC(=O)[C@H](Cc1ccccc1)NC(=O)[C@@H]1Cc2ccccc2CN1C(=O)[C@@H](N)Cc1ccc(O)cc1` are over 4500 nM and 34.9 nM.
`NC(=O)[C@H](CC(=O)O)NC(=O)[C@H](Cc1ccccc1)NC(=O)[C@H](Cc1ccccc1)NC(=O)[C@@H]1Cc2ccccc2CN1C(=O)[C@@H](N)Cc1ccc(O)cc1`: the inhibitory constant (Ki) in experiment [1] was over 4000 nM; in experiment [2], 9.5 nM.
On to `NC(=O)CC[C@@H](NC(=O)[C@H](Cc1ccccc1)NC(=O)[C@H](Cc1ccccc1)NC(=O)[C@@H]1Cc2ccccc2CN1C(=O)[C@@H](N)Cc1ccc(O)cc1)C(=O)O`, for which the inhibitory constant (Ki) was over 4500 nM in experiment [1] and 5.1 nM in experiment [2].
For the compound `NC(=O)C[C@@H](NC(=O)[C@H](Cc1ccccc1)NC(=O)[C@@H]1Cc2ccccc2CN1C(=O)[C@@H](N)Cc1ccc(O)cc1)C(=O)O`, the Ki was over 4500 nM in experiment [1] and 13.7 nM in experiment [2].
As to `N[C@@H](Cc1ccc(O)cc1)C(=O)N1Cc2ccccc2C[C@H]1C(=O)N[C@@H](Cc1ccccc1)C(=O)N[C@@H](Cc1ccccc1)C(=O)O` (H-Y[Tic]FF-OH), the inhibition constant Ki is over 4500 nM in experiment [1]; 6.1 nM and 1.22 nM in experiment [2].
For `NC(=O)C[C@H](NC(=O)[C@H](Cc1ccccc1)NC(=O)[C@@H]1Cc2ccccc2CN1C(=O)[C@@H](N)Cc1ccc(O)cc1)C(=O)O`, the Ki in experiment [1] was over 4500 nM; in experiment [2], 61.1 nM.
For the compound `CC(=O)NCCCC[C@@H](NC(=O)[C@H](Cc1ccccc1)NC(=O)[C@@H]1Cc2ccccc2CN1C(=O)[C@@H](N)Cc1ccc(O)cc1)C(=O)O`, the Ki in experiment [1] was over 4500 nM; in experiment [2], 21.6 nM.
Regarding `NC(=O)[C@H](CC(=O)O)NC(=O)[C@H](Cc1ccccc1)NC(=O)[C@@H]1Cc2ccccc2CN1C(=O)[C@@H](N)Cc1ccc(O)cc1`, the Ki was over 4500 nM in experiment [1] and 21.4 nM in experiment [2].
On the same counts, the results for `NC(=O)CC[C@H](NC(=O)[C@H](Cc1ccccc1)NC(=O)[C@H](Cc1ccccc1)NC(=O)[C@@H]1Cc2ccccc2CN1C(=O)[C@@H](N)Cc1ccc(O)cc1)C(=O)O` are over 4500 nM and 9.7 nM.
On the same counts, the results for `NC(=O)[C@@H](CCC(=O)O)NC(=O)[C@H](Cc1ccccc1)NC(=O)[C@H](Cc1ccccc1)NC(=O)[C@@H]1Cc2ccccc2CN1C(=O)[C@@H](N)Cc1ccc(O)cc1` are 1950 nM and 7.8 nM.
The corresponding values for `NC(=O)C[C@H](NC(=O)[C@H](Cc1ccccc1)NC(=O)[C@H](Cc1ccccc1)NC(=O)[C@@H]1Cc2ccccc2CN1C(=O)[C@@H](N)Cc1ccc(O)cc1)C(=O)O` are over 4500 nM and 7.1 nM.
For `NC(=O)C[C@@H](NC(=O)[C@H](Cc1ccccc1)NC(=O)[C@H](Cc1ccccc1)NC(=O)[C@@H]1Cc2ccccc2CN1C(=O)[C@@H](N)Cc1ccc(O)cc1)C(=O)O`, the Ki in experiment [1] was 3200 nM; in experiment [2], 8.1 nM.
The corresponding values for `NC(=O)[C@@H](CC(=O)O)NC(=O)[C@H](Cc1ccccc1)NC(=O)[C@@H]1Cc2ccccc2CN1C(=O)[C@@H](N)Cc1ccc(O)cc1` are over 4500 nM and 69 nM.
